Ecoli rRNA inh: selective bacterial rRNA inhibition in E. coli; E. coli WT GFP vs humanized-ribosome RFP mutants, fluorescence, 24 h; hits give low values; DMSO median 0, no signal -100; GFP signal change (wild-type ribosome), % (no concentration beside the values); AID 720706; 1.6% of 350,000 active;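 active = significant combined selectivity score with lowered wild-type GFP, culture density cut under 30%, mutant RFP and density less affected; inactive = any of these conditions unmet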
FN deposition inh: fibronectin deposition inhibition. AID 743247. AH1F fibroblasts, Alexa488-fibronectin deposition fluorescence, overnight. inhibition, % at 12.6 µM. 0.086% of 350,000 active;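 active = mean inhibition across replicates of 30% or more, regardless of how many single replicates reach that level; inconclusive = mean under 30% yet at least half of replicates reach 30%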
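material = AH1F fibroblast monolayer depositing Alexa488-labelled fibronectin into matrix | amount = 10000 AH1F cells/well | buffer or medium = DMEM plus 2% serum, read in PBS | incubation = 1 h cell adhesion before compound, then overnight fibronectin incubation | detection = fluorescence at 485 nm excitation, 525 nm emission | evaluation = percent inhibition as loss of matrix-bound fibronectin fluorescence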
PGC1a acetyl inh: PGC1a acetylation modulation, inhibitor mode | U2OS PGC1a acetylation, AlphaScreen anti-acetyl-lysine; with virally co-expressed GCN5 acetyltransferase | inhibition, % at 15.6 µM | 0.17% of 350,000 active | AID 651687;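 active = every replicate shows inhibition of at least 40%; inconclusive = mean inhibition at least 40% but some replicate below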
DENV2 CPE rescue: protects cells from dengue virus 2 cytopathic effect | DENV2-infected cells, cytopathic effect rescue, plate reader | CPE inhibition, % at 9.99 µM | 1.7% of 350,000 active | AID 651640; in the data active = CPE inhibition above about 20%, passing the limit was not always enough; inconclusive = no clear call, values can overlap the other calls; tested in BHK-21 cells
PglD inh: PglD (C. jejuni) enzyme inhibition | 0.098% of 360,000 active | purified PglD enzyme, DTNB colorimetric CoA detection | AID 602405 | inhibition, % at 12.5 µM; in the data active = inhibition above about 16%, passing the limit was not always enough; inconclusive = no clear call, values can overlap the other calls
Env fusion inh: blocks HIV Env-driven cell-cell fusion; HeLa-JRFL Env/CEM21 cell fusion, luciferase; inhibition, % at 12.3 µM; 1.1% of 360,000 active; AID 651610;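 active = mean replicate inhibition score of at least 50 and every replicate individually at or above 50; inconclusive = only one of the two criteria met; inactive = mean below 50 and not all replicates reaching 50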
Of the large screens only hits and unclear results are named; the others gave an inactive call; ! = not confirmed by another sample; [ ] = remark or other dose. The list is not random: actives were taken first. Their share in the collection is about 3.5%.

COc1ccccc1CCNCc1ccc(OC)c(OCc2ccccc2)c1	Env fusion inh 74 (no result: Ecoli rRNA inh, DENV2 CPE rescue)
COC(=O)C[C@@H]1CC[C@H]2[C@@H](COc3ccc(NC(=O)c4ccc(C(F)(F)F)cc4)cc3C(=O)N2C)O1	DENV2 CPE rescue 99 (no result: Env fusion inh)
COc1cc2c(cc1OC)C(c1ccc(-c3ccc(Cl)cc3Cl)o1)=NCC2	Env fusion inh 98 (no result: Ecoli rRNA inh, DENV2 CPE rescue)
NS(=O)(=O)c1ccc(CCNC(=O)CN2CCN(c3ccc(F)cc3)CC2)cc1	Env fusion inh 64.1 (no result: Ecoli rRNA inh, FN deposition inh, PGC1a acetyl inh, DENV2 CPE rescue)
CCOc1ccc(CCNC(=O)CCc2nc3ccccc3[nH]2)cc1OCC	Ecoli rRNA inh -20 (no result: PglD inh)
COc1ccc(NC(=O)N(C)C[C@@H]2OCc3cn(nn3)CCCC(=O)N([C@H](C)CO)C[C@@H]2C)cc1	none (no result: DENV2 CPE rescue, PglD inh)
COc1cc2c(cc1OC)[C@@]1(c3ccccc3)CCCC[C@H]1[C@@H]2NC(=O)C(F)(F)F	DENV2 CPE rescue 20 (no result: PGC1a acetyl inh, PglD inh)
COc1ccc(S(=O)(=O)Nc2cccc3c2O[C@@H](CN(C)S(C)(=O)=O)[C@@H](C)CN([C@H](C)CO)C3=O)cc1	none (no result: FN deposition inh)
COc1ccc(-n2c(COc3ccccc3)nnc2SCc2ccc(C#N)cc2)cc1	none (no result: Ecoli rRNA inh, FN deposition inh, DENV2 CPE rescue)
CN(C)Cc1cn(CC[C@@H]2CC[C@H](N)[C@H](CO)O2)nn1	Env fusion inh 63[16.7 µM]
CN(C)S(=O)(=O)N(CC(=O)N1CCC(Cc2ccccc2)CC1)c1ccccc1	none
Cc1ccc(NC(=O)c2ncn(CCCN3CCN(c4ccccn4)CC3)n2)cc1C	Ecoli rRNA inh -22
CCC(=O)Nc1ccc2c(c1)OC[C@H](C)N(CCC(F)(F)F)C[C@@H](C)[C@H](OC)CN(C)C2=O	DENV2 CPE rescue 24 (no result: PGC1a acetyl inh)
O=C(c1ccc2c(c1)OCO2)N1C[C@@H]2N[C@H](C1)C2c1ccc(-c2cccnc2)cc1 (stereo not given in full)	DENV2 CPE rescue inconclusive (no result: PglD inh, Env fusion inh)
COc1cccc(NC(=O)CN(C)C(=O)Cc2ccc3c(c2)CCC3)c1	none
O=c1cc(C(F)(F)F)[nH]c2ccc(C(F)(F)F)cc12	Ecoli rRNA inh -50 (no result: PGC1a acetyl inh, PglD inh)
CC(C)NC(=O)N1[C@@H](CO)[C@@H](c2ccccc2)C12CN(Cc1ccccc1)C2	DENV2 CPE rescue 28 (no result: FN deposition inh, PglD inh, Env fusion inh)
CC(=O)N1C(c2ccccc2O)C[C@]2(C)CC(=O)NC12 (stereo not given in full)	none (no result: PglD inh)
COc1ccc(-c2cc(=O)oc3cc(O)ccc23)cc1	none (no result: PGC1a acetyl inh, PglD inh)
OC[C@@H]1Nc2ccc(-c3ccccc3)cc2[C@H]2[C@@H]1CCN2Cc1ccc(F)cc1	DENV2 CPE rescue 49 (no result: Env fusion inh)
CCOC(=O)c1ccc(S(=O)(=O)N2CCN(C(=O)CSc3nc4ccccc4o3)CC2)cc1	DENV2 CPE rescue 29
CSc1nsc(N/N=C/c2ccccc2)c1C#N	Ecoli rRNA inh -22 (no result: PglD inh)
Cc1ccc(NC2=C(C(=O)c3ccccc3)N(C)S(=O)(=O)c3ccccc32)cc1	none (no result: Ecoli rRNA inh, DENV2 CPE rescue)
CO[C@H]1CC[C@@H]2CCN(C)C(=O)[C@H](C)N(C)C(=O)c3cccc(C#N)c3OC[C@H]1O2	none (no result: PGC1a acetyl inh, DENV2 CPE rescue)
O=S(=O)(c1cnc(Cl)c(Cl)c1)N1CCc2ccccc21	Ecoli rRNA inh -33, DENV2 CPE rescue 57
CC(C)C(=O)Nc1ccc2c(c1)C(=O)N(C)[C@H]1CC[C@H](CC(=O)NCC3CC3)O[C@@H]1CO2	none
CC(=O)NC[C@@H]1[C@H](c2ccc(C3=CCCCC3)cc2)[C@H](CO)N1C(=O)NC(C)C	none (no result: Env fusion inh)
CCOC(=O)C1=NNC(C(=O)c2ccccc2)C1c1ccc(C)cc1 (stereo not given)	Ecoli rRNA inh -26 (no result: PGC1a acetyl inh, PglD inh)
Cc1ccccc1OCCCCN1CCCCC1	DENV2 CPE rescue 34
Cc1ccccc1OCCCCn1cnc2ccccc21	Env fusion inh 65 (no result: Ecoli rRNA inh, FN deposition inh, DENV2 CPE rescue)
CCOC(=O)C(=Cc1ccc(N(C)C)cc1)C(=O)c1ccccc1	none (no result: PGC1a acetyl inh, PglD inh)
COc1ccc(C(C(=O)NC(C)(C)C)N(CCC(C)C)C(=O)CCC(=O)Nc2cc(C)on2)cc1 (stereo not given)	Env fusion inh 69 (no result: PGC1a acetyl inh)
Cc1ccc(S(=O)(=O)N(C)C[C@@H]2Oc3ccc(NC(=O)Nc4ccc(C(F)(F)F)cc4)cc3CC(=O)N([C@@H](C)CO)C[C@H]2C)cc1	DENV2 CPE rescue 28
O=C(C[C@H]1CC[C@H]2[C@@H](COC[C@@H](O)CN2C(=O)Nc2cc(Cl)cc(Cl)c2)O1)NCC1CC1	none (no result: Env fusion inh)
COc1ccc(C(=O)N2C[C@H]3[C@@H](c4ccccc42)[C@@H](CO)N3Cc2ccccc2)cc1	none (no result: FN deposition inh, Env fusion inh)
Cc1cccc(OCC(=O)NCC(=O)N/N=C/c2ccc(O)cc2O)c1	Ecoli rRNA inh -30 (no result: DENV2 CPE rescue, PglD inh)
CC=Cc1ccc2n(c1=O)C[C@@H]1[C@@H](CO)[C@H](C(=O)NC3Cc4ccccc4C3)N(CCC)[C@H]21 (mixture of isomers)	none (no result: FN deposition inh, PGC1a acetyl inh, Env fusion inh)
O=C(C[C@H]1C=C[C@@H](NC(=O)c2ccccc2)[C@@H](CO)O1)NCc1ccncn1	none (no result: FN deposition inh)
Cc1cccc(NC(=S)N/N=C2\CC(C)(C)Oc3ccc(O)cc32)c1	FN deposition inh 39 (no result: PGC1a acetyl inh, PglD inh)
C[C@@H]1CCCCO[C@@H](CN(C)C(=O)Nc2cccc3ccccc23)[C@@H](C)CN([C@@H](C)CO)C(=O)c2cc(NC(=O)c3ccccc3)ccc2O1	none
COc1ccc(S(=O)(=O)N(C)C[C@@H]2Oc3ccc(NC(=O)c4ccncc4)cc3CC(=O)N([C@H](C)CO)C[C@@H]2C)cc1	none
C=CCNc1nc(C(=O)OCC(=O)Nc2ccccc2C(F)(F)F)cs1	none (no result: PGC1a acetyl inh, Env fusion inh)
CO[C@@H]1CN(C)C(=O)c2ccc(NC(=O)Nc3c(C)noc3C)cc2OC[C@H](C)N(CC2CC2)C[C@@H]1C	PGC1a acetyl inh 101
O=C(Nc1cc(F)ccc1F)N1CCCCN2[C@H](C1)[C@H](c1ccc(-c3ccccc3)cc1)[C@@H]2CO	DENV2 CPE rescue 36 (no result: FN deposition inh, Env fusion inh)
C[C@H]1CCCCO[C@@H](CN(C)Cc2ccc(C(F)(F)F)cc2)[C@@H](C)CN([C@@H](C)CO)C(=O)c2cc(NC(=O)c3ccccc3)ccc2O1	DENV2 CPE rescue 23.1, Env fusion inh 68.9[16.7 µM] (no result: FN deposition inh)
COc1cc(OC)nc(Oc2ccccc2C(=O)Oc2ccccc2Cl)n1	Ecoli rRNA inh -23 (no result: FN deposition inh, Env fusion inh)
CC(c1cccs1)N(Cc1ccco1)C(=S)Nc1ccccc1Cl (stereo not given)	Ecoli rRNA inh -20
C[C@@H]1CN([C@H](C)CO)S(=O)(=O)c2ccc(C3=CCCC3)cc2O[C@@H]1CN(C)Cc1ccccn1	none (no result: Env fusion inh)
Brc1cccc(OCCN2CCCCC2)c1	none (no result: Ecoli rRNA inh, PGC1a acetyl inh, DENV2 CPE rescue, PglD inh)
C[C@H](CO)N1C[C@H](C)[C@H](CN(C)S(=O)(=O)c2ccc(F)cc2)OCCCC[C@H](C)Oc2ccc(NC(=O)CCCCCC(=O)Nc3ccccc3N)cc2C1=O	none
C[C@H](CO)N1C[C@H](C)[C@@H](CN(C)CC2CCCCC2)OCCCC[C@H](C)Oc2ccc(NS(=O)(=O)c3cccs3)cc2C1=O	none (no result: FN deposition inh)
C[C@H]1CN([C@@H](C)CO)C(=O)c2cc(NC(=O)C3CCCCC3)ccc2O[C@@H]1CN(C)Cc1ccccc1	none (no result: FN deposition inh, PGC1a acetyl inh)
COC(=O)CCC(=O)OC1(C)C(=O)C2=CN(Cc3ccccc3)C(c3ccc(OC)cc3)=CC2=C(Br)C1=O (stereo not given)	none (no result: PGC1a acetyl inh)
